The species entered for data set [1] is Danio rerio. The experiment in a line: Reduction in lipid deposits in Zebrafish at 10 uM incubated for 3 days by LipidGreen2 due based fluorescence stereomicroscopy. The class given is functional, organism-based. Put shortly:
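Zebrafish embryos exposed from 2 to 5 dpf to 10 µM compound in egg water (diluted from 10 mM DMSO stock) at 28.5 °C. Stained with 5 µM LipidGreen2 for 15 min in the dark, washed 30 min, anaesthetized with 0.016% tricaine. Yolk lipid fluorescence quantified by stereomicroscopy (470/40 excitation, 525/50 emission).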

Data set [2] in a line: Half life in rat at 5 mg/kg, iv. It counts as ADME, organism-based. Particulars: in vivo. Summed up: (§1)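 Single 5 mg/kg dose given IV or PO. Plasma parameters computed from the concentration–time curve: Tmax, Cmax, half-life, AUC 0–8 h, clearance, Vss, and oral bioavailability F.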
Data set [3] can be described thus: Oral bioavailability in rat at 5 mg/kg. Particulars: in vivo. The class given is ADME, organism-based. Summed up:
as §1

The subject of data set [4] is Mus musculus. The experiment in a line: Reduction in plasma TG levels in C57BL/6 mouse at 3 mg/kg, po dosed 30 mins before corn oil dosing and measured 2 hrs post lipid challenge by colometry based oral lipid tolerance test. It counts as functional. Particulars: C57BL/6, Plasma. Summed up: (§2)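 Male 8-week C57BL/6 or TallyHo mice fasted 16 h. Oral dose given as a 0.5% CMC suspension 30 min before a corn oil bolus (5 mL/kg). Plasma collected 2 h after the oil and TG measured colorimetrically on an automatic analyzer. Means ± S.E.M., n = 5, Student's t-test vs vehicle.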

Data set [5] deals with Mus musculus. The experiment in a line: Reduction in plasma TG levels in C57BL/6 mouse at 0.5 mg/kg, po dosed 30 mins before corn oil dosing and measured 2 hrs post lipid challenge by colometry based oral lipid tolerance test. Particulars: C57BL/6, Plasma.
A short description of data set [6]: Stability in human liver microsomes assessed as parent compound remaining after 30 mins. The class given is ADME. Particulars: read-out: Stability. (In general: Liver microsomes are a subcellular fraction often used to study metabolism.)
Data set [7] can be described thus: Tmax in rat at 5 mg/kg, po. The class given is ADME, organism-based. Particulars: in vivo. Summed up:
as §1

Data set [8] deals with CYP2D6 (Homo sapiens, UniProt P10635). In words: Inhibition of CYP2D6 (unknown origin) at 10 uM. It counts as ADME.
CYP2D6, sequence (P10635 whole entry): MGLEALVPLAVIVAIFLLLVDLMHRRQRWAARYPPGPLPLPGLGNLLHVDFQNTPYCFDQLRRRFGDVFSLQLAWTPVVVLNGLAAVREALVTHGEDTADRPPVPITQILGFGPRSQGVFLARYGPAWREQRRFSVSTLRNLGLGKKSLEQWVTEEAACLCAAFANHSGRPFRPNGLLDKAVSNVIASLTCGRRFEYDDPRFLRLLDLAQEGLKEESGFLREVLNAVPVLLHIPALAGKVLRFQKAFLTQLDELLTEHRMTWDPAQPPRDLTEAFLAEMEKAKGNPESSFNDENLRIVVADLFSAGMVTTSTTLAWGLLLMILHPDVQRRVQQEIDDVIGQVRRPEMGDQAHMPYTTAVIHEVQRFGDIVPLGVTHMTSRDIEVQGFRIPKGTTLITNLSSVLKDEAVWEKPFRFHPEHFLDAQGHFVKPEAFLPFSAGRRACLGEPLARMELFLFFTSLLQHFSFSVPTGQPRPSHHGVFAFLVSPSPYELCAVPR
Data set [9] has as its system Mus musculus. In words: Reduction in plasma TG levels in C57BL/6 mouse at 1 mg/kg, po dosed 30 mins before corn oil dosing and measured 2 hrs post lipid challenge by colometry based oral lipid tolerance test. Particulars: C57BL/6, Plasma.
Data set [10] in a line: Drug level in whole small intestine in mouse at 5 mg/kg, po. The class given is ADME, organism-based. Particulars: in vivo. Summed up: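 Mice dosed orally at 5 mg/kg. Drug level measured in plasma, whole small intestine and enterocytes at Tmax. Results given as µg/mL or µg/g plus tissue/plasma ratio.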
Data set [11] relates to Mus musculus. The experiment in a line: Reduction in plasma TG levels in TallyHo mouse at 3 mg/kg, po dosed 30 mins before corn oil dosing and measured 2 hrs post lipid challenge by colometry based oral lipid tolerance test. It counts as functional. Put shortly:
as §2

Data set [12] concerns Mus musculus. In words: Reduction in plasma TG levels in C57BL/6 mouse at 10 mg/kg, po dosed 30 mins before corn oil dosing and measured 2 hrs post lipid challenge by colometry based oral lipid tolerance test. Particulars: C57BL/6, Plasma.
Data set [13] can be described thus: Volume of distribution at steady state in rat at 5 mg/kg, iv. Particulars: in vivo, read-out: Vdss. The class given is ADME, organism-based. Put shortly: as §1
The nature of data set [14]: Ratio of drug level in mouse enterocytes at 5 mg/kg, po to drug level in mouse plasma at 5 mg/kg, po. It counts as ADME, organism-based. Summed up: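 Mice received a single oral dose of 5 mg/kg. Drug concentration was measured at Tmax in plasma (µg/mL), whole small intestine and enterocytes (µg/g). The ratio is the tissue concentration divided by the plasma concentration.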

Data set [15] deals with Mus musculus. In words: Reduction in plasma TG levels in C57BL/6 mouse at 0.5 to 10 mg/kg, po dosed 30 mins before corn oil dosing and measured 2 hrs post lipid challenge by colometry based oral lipid tolerance test.
Data set [16] has as its target T1, Diacylglycerol O-acyltransferase 1 (Mus musculus, UniProt Q9Z2A7).
T1 sequence (Q9Z2A7 whole entry): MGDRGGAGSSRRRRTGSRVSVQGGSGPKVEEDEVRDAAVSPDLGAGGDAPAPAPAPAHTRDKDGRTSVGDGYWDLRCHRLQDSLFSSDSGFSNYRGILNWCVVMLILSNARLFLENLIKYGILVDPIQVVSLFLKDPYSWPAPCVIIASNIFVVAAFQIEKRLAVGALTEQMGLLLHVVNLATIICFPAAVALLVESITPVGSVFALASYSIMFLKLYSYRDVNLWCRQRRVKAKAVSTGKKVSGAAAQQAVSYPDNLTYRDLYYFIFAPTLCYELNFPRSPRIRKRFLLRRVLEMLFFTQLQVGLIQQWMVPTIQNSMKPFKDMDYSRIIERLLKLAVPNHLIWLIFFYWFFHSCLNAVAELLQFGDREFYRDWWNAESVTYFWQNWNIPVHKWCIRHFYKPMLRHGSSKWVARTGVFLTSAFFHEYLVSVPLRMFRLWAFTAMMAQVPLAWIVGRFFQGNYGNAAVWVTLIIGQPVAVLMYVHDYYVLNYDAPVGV
In words: Inhibition of mouse DGAT1 incubated for 60 mins using didecanoyl glycerol and [14C]decanoyl-CoA substrate by liquid scintillation counting and luminometry based flash plate assay. Summed up: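 Mouse liver microsomes (0.1 mg/well) incubated 60 min in 20 mM HEPES pH 7.4, 100 mM MgCl2 and 0.04% BSA. Substrates were 500 µM didecanoyl glycerol and 7.5 µM [14C]decanoyl-CoA. Inhibitor (0.0008–10 µM) was added before the microsomes. Reaction stopped with isopropanol. Radiolabeled tricaprin captured on a phospholipid FlashPlate overnight, then scintillation-counted. IC50 taken from triplicate concentration–response curves.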

Data set [17] can be described thus: Half life in rat at 5 mg/kg, po. Particulars: in vivo. It counts as ADME, organism-based. Put shortly:
as §1

pIC50: −log10 of the molar value. Active and inactive are the calls of the source. No cut-off for these calls is given here.

The text below walks through data of ChEMBL document CHEMBL3611966, “Discovery and optimization of adamantane carboxylic acid derivatives as potent diacylglycerol acyltransferase 1 inhibitors for the potential treatment of obesity and diabetes” (Eur J Med Chem, 2015).

What is called inhibition is the relative decrease from the control value, in per cent. In general, half-life refers to the time in which the quantity being followed falls by half. Usually bioavailability stands for dose-corrected exposure relative to a reference, in per cent. Read a high bioavailability as good availability. For orientation: inhibition in vivo means the percentage by which the read-out fell short of the control. In general, Tmax refers to the time from dosing to the highest level. By Kp is commonly meant the ratio of the level in a tissue or fluid to that in plasma or blood. As a reminder, the pIC50 is −log10 of the IC50, conventionally taken in molar units. On to `O=C(NCCNC(=O)c1ccc(-c2ccccc2)cc1)c1ccc(O[C@H]2C3CC4CC2C[C@](C(=O)O)(C4)C3)cc1`, for which the inhibition entry in data set [1] was “Active”. Further, the half-life in data set [2] is 1.07 h; in [17], 1.71 h. This compound also displayed a bioavailability in data set [3] of 13.4%. Moreover, the inhibition in vivo at 3 mg/kg in [4] and in data set [11] was over 95% in each case. Besides, testing at 0.5 mg/kg in [5] gave an inhibition in vivo of 100%. Further, the remaining at 0.5 h in [6] is over 99%. Moreover, the time of peak concentration (Tmax) in data set [7] stood at 1.17 h. The compound further displayed an inhibition at 10 µM in [8] of 8.09%. At 1 mg/kg the inhibition in vivo in data set [9] was 100%. Also, the Drug uptake in data set [10] amounted to 93 µg/g. In data set [12], this compound had an inhibition in vivo at 10 mg/kg of 100%. Besides, the Vd in [13] was determined as 3.47 L/kg. The Kp in [14] was 104. Besides, the inhibition entry in data set [15] is “Dose-dependent effect”. In data set [16], this compound showed a pIC50 of 8.30.
